For one assay, the target named is GPR99 (Homo sapiens, UniProt Q96P68). Conditions: GPR99 recognition of oxoglutarate; cited from earlier work.
For the next assay, the target named is GPR99/OXGR1 Y92A (Homo sapiens, UniProt Q96P68, Y92A). The assay can be described thus: IP-one accumulation assay, Y92A mutant. The assay is classed as cell-based. Conditions: Y92A vs WT; oxoglutarate stimulation.
The target in the next assay is GPR99/OXGR1 C141A (Homo sapiens, UniProt Q96P68, C141A). Nature of the assay: IP-one accumulation assay, C141A mutant. In kind it is cell-based. The settings on record: C141A vs WT.
Another assay has as its target Human GPR99 (WT) (Homo sapiens, UniProt Q96P68). The assay can be described thus: cAMP inhibition assay. The assay is classed as cell-based. Summed up: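 HeLa cells transiently expressing human GPR99 for 24 h, pretreated 12 h at 37 °C with 250 ng/mL PTX or vehicle. Cells harvested in HBSS with 5 mM HEPES, 0.1% BSA and 0.5 mM IBMX, then stimulated 30 min with varying ligand concentrations plus 2.5 μM forskolin. cAMP read by LANCE Ultra kit. Data are % of maximal response, mean ± SEM, ≥3 independent experiments; EC50 from three-parameter curve fit.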

A further assay deals with GPR99/OXGR1 R148A (Homo sapiens, UniProt Q96P68, R148A). The assay can be described thus: IP-one accumulation assay, R148A mutant. The assay is classed as cell-based. Conditions: R148A vs WT.
Another assay concerns the target GPR99/OXGR1 K32A (Homo sapiens, UniProt Q96P68, K32A). The assay can be described thus: IP-one accumulation assay, K32A mutant. In kind it is cell-based. Conditions: K32A vs WT; oxoglutarate stimulation.
The target in a further assay is GPR99/OXGR1 (Homo sapiens, UniProt Q96P68). Conditions: oxoglutarate for GPR99/OXGR1; no reference given; cited from earlier work.
The target of the next assay is Human GPR99 (wild-type) (Homo sapiens, UniProt Q96P68). Nature of the assay: IP-one accumulation assay, wild-type receptor. The assay is classed as cell-based. The settings on record: WT.
[1] abbreviates: 250 ng/mL PTX pretreatment 12 h.

For orientation: EC50 means the concentration giving half of the maximal effect.

For `O=C(O)CCC(=O)C(=O)O` [oxoglutarate, 2-oxoglutarate], the EC50 at GPR99 was roughly 200 µM. For the same compound, the “increase in EC50 (IP1 accumulation)” value at GPR99/OXGR1 Y92A and at GPR99/OXGR1 K32A was “more than 100 fold” throughout. Besides, the “maximum response (Emax), IP1 accumulation” value on GPR99/OXGR1 Y92A and at GPR99/OXGR1 K32A was “remained unchanged” each time. In addition, the “effect of alanine substitution on oxoglutarate-induced receptor activation (IP1)” value on GPR99/OXGR1 C141A and on GPR99/OXGR1 R148A was “little effect” in each case. Also, the “cAMP reduction downstream of Gi coupling” value on Human GPR99 (WT) (HeLa, 2.5 μM forskolin) is “failed to stimulate cAMP reduction”. Besides, on GPR99/OXGR1, the “affinity (Kd)” value is listed as “hundreds of micromolar”. On Human GPR99 (wild-type) (HeLa), the “IP1 accumulation (PLC pathway downstream of Gq)” value is recorded as “increased IP1 accumulation”.

Consider pertussis toxin [PTX], for which the “effect on cAMP response elicited by LTE4” value at Human GPR99 (WT) (setting [1]) is on record as “abrogated”. Also, at Human GPR99 (wild-type) (setting [1]), the “effect on LTE4-induced IP1 accumulation” value is reported as “without affecting IP1 accumulation”.
